Compounds with a hit are over-represented: about 3.1% of the library has one in this group of screens.
hERG protect = hERG rescue from dofetilide block, primary screen, cell-based, CHO-hERG, FluxOR thallium flux, dofetilide IC70 | dofetilide IC70 present | activation (rescue from dofetilide block), less the hit threshold, % at 10 µM | 310,000 tested, 0.51% active | AID 1511, 2009;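 active means activation above the mean of controls blocked by dofetilide plus 5 SD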;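 further: thallium influx through hERG after potassium depolarization seen as dye fluorescence rise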
Target sequence (Q12809 whole entry, looked up): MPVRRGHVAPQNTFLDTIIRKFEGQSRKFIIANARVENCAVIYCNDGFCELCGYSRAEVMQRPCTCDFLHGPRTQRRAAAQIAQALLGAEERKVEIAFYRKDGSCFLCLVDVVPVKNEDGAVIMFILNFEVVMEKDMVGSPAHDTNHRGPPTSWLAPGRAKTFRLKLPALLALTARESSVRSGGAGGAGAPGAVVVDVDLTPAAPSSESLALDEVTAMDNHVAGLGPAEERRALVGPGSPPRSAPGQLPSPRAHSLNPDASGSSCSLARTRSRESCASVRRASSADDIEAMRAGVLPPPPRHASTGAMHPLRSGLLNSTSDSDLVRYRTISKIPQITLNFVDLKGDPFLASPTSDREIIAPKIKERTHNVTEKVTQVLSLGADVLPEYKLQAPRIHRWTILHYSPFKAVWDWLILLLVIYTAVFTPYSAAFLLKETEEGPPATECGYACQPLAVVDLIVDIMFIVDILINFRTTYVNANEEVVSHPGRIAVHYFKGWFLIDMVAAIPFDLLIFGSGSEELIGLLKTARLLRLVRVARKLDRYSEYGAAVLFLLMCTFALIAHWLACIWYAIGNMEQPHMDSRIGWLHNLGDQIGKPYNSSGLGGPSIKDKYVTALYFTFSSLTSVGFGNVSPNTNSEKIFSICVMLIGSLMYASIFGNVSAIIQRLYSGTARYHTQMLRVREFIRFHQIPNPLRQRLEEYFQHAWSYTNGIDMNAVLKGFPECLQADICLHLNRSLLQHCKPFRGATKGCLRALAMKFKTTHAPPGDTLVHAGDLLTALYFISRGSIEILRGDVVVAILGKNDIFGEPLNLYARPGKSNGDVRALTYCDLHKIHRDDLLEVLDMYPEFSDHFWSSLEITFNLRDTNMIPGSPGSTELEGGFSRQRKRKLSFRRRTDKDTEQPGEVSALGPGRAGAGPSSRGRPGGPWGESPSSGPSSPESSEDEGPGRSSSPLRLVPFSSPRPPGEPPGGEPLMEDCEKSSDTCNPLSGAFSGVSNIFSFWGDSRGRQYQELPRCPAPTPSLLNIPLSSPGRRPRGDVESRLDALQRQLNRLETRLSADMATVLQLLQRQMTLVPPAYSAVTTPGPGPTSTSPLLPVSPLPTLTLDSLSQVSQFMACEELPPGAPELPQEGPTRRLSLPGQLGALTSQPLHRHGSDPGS
KCNK3 inh = human KCNK3 channel inhibitors, primary screen, CHO cells, FluxOR thallium flux, B-score; FluxOR fluorescence; active compounds read low; B-score at 10 µM; 340,000 tested, 0.84% active;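 active means B-score under library mean minus 4 SD, starting fluorescence ratio at most library mean plus 5 SD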;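 further: more negative B-score means stronger inhibition of thallium flux through KCNK3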
KCNQ1 inh = inhibitors of human KCNQ1 channel, primary screen, cell-based, thallium flux, high-throughput; CHO-K1 KCNQ1, FluxOR thallium flux fluorescence; active compounds read high; 310,000 tested, 1.3% active; AID 2642, 2010; B-score at 10 µM;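 active means compounds whose thallium flux B-score, printed positive for inhibition, exceeds three library SD while starting fluorescence stays within three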;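 further: channel opened by potassium depolarization with thallium stimulus after 20 min compound exposure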
KCNK9 inh = KCNK9 potassium channel inhibitors, primary screen, HEK293 cells, thallium flux | Potassium channel subfamily K member 9 (Homo sapiens), Q9NPC2 | FluxOR thallium flux fluorescence; active compounds read low | B-score at 10 µM | 310,000 tested, 1.2% active | AID 488922, 2010;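 active means ratio B-score over 3 SD below the library mean, with starting fluorescence within 5 SD of its mean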;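 further: negative B-score means less thallium flux so channel inhibition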
KCNQ1 pot = potentiators or activators of KCNQ1 channel, primary screen, cell-based, thallium flux, high-throughput; AID 2648, 2010; Potassium voltage-gated channel subfamily KQT member 1 (Homo sapiens), P51787; CHO-K1 KCNQ1, thallium flux FluxOR fluorescence; active compounds read high; B-score at 10 µM; 310,000 tested, 0.35% active;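 active means fluorescence ratio B-score, a plate-corrected score, at least three library SD, with initial intensity B-score within 5 SD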
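Material: CHO-K1 cells stably expressing KCNQ1. Medium: assay buffer for compound exposure, DMSO matched across wells. Reagent: K+/Tl+ depolarizing stimulus. Compound dosing: single-concentration screen. Times: 37 °C overnight plating, 90-min dark dye load, 20-min compound pretreatment. Technique: FluxOR Tl+ flux fluorescence.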
KCNK9 block conf = KCNK9 potassium channel inhibitors, confirmation, HEK293 cells, thallium flux, duplicate | shares compounds with KCNK9 inh | FluxOR thallium flux fluorescence | inhibition, % at 10 µM | 4,900 tested, 43% active | AID 492992, 2010;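 active means thallium signal inhibited by more than 5 SD of the compound-free buffer control wells, on both duplicate plates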
Kir2-1 spec = mouse Kir2.1 channel inhibition, confirmation, selectivity assay for KCNK9 modulator project, cell-based, HEK293, thallium flux | shares compounds with KCNK9 inh | Kir2.1 cells, FluxOR thallium flux fluorescence | inhibition, % at 10 µM | 4,900 tested, 4% active;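 active means thallium signal drop more than 5 SD beyond the mean of the no-compound control wells, seen in both duplicate plates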;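 further: signal is fluorescence rise after thallium addition divided by baseline fluorescence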
HEK293 Tl ctr = thallium flux in non-induced HEK293 cells, confirmation, counter-screen for KCNK9 inhibitor project, cell-based, second counter screen, non-induced KCNK9-HEK293; shares compounds with KCNK9 inh; FluxOR thallium flux; inhibition, % at 10 µM; 4,900 tested, 40% active; AID 492997, 2010;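 active means thallium signal drop beyond 5 SD of the untreated control mean, on both duplicate plates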
A number is an active result; i = inactive; nt = not tested or not shown.

SMILES | hERG protect | KCNK3 inh | KCNQ1 inh | KCNK9 inh | KCNQ1 pot | KCNK9 block conf | Kir2-1 spec | HEK293 Tl ctr
CN(C)S(=O)(=O)c1cccc(COC(=O)c2ccc3c(c2)OCO3)c1 | i | i | i | i | i | nt | nt | nt
O=C(COC(=O)c1ccc(Cl)c(S(=O)(=O)N2CCCCCC2)c1)Nc1ccccc1 | i | i | i | i | i | i | i | i
Cc1ccc(NC(=O)COC(=O)c2csc3c2CCC(C)C3)cc1S(=O)(=O)N1CCCCC1 (configuration not stated) | i | i | i | -9.2 | i | 32% | i | i
Cc1ccc2[nH]c(C)c(/C=C/c3cc[n+](C)cc3)c2c1 | i | i | i | -8.1 | i | 76% | 56% | 75%
COc1ccc(C(=O)N2CCN(c3nc(C4CC4)nc4sc(C)c(C)c34)CC2)cc1 | i | i | i | i | i | nt | nt | nt
Brc1ccc(-c2nc3ncccn3c2NC2CCCCC2)o1 | i | i | i | i | i | nt | nt | nt
COc1ccc(OC(C)C(=O)N(C)Cc2nc(-c3cccc(C)c3)no2)cc1 (configuration not stated) | i | i | i | i | i | i | i | i
Cc1[nH]c2ccccc2c1/C=N/NC(=O)c1cc(-c2cccs2)[nH]n1 | i | i | i | -10 | i | i | i | i
COc1ccc(S(=O)(=O)N2CCN(C/C=C/c3ccccc3)CC2)cc1F | i | i | i | i | i | i | i | i
CCC(=O)N(CCC(Cc1ccccc1)c1ccco1)Cc1ccco1 (configuration not stated) | i | i | i | -9.9 | i | 46% | 50% | 36%
Cn1c(Sc2ccc(Cl)cc2)c(C=O)c2ccccc21 | i | i | 7 | -8.2 | i | 57.0% | i | 46.0%
Cc1nnc(SCc2ccccc2)nc1-c1ccccc1 | i | i | i | i | i | i | i | i
Cc1ccc(NC(=O)c2cccs2)cc1NC(=O)c1ccccc1Cl | i | i | i | i | i | nt | nt | nt
COc1ccccc1N1CCN(/N=C/C=C/c2ccccc2[N+](=O)[O-])CC1 | i | i | i | i | i | i | i | i
Cc1cc(C)c2c(N)c(C(=O)c3ccc(Cl)cc3)sc2n1 | i | i | i | i | i | nt | nt | nt
COc1ccc(CCN=C(N)C(C)c2ccccc2)cc1OC (configuration not stated) | i | i | i | i | i | nt | nt | nt
Nc1nc(-c2cccs2)c(-c2cccs2)s1 | i | i | i | -8.8 | i | 44% | i | i
CCCCn1c(SCc2nc3ccccc3s2)nc2ccccc2c1=O | i | i | i | -12 | i | 68% | i | 40%
Cn1c(=O)c2c(nc(N3CCc4ccccc4C3)n2C)n(C)c1=O | i | i | i | i | i | nt | nt | nt
COc1ccccc1NS(=O)(=O)c1cc(NC(=O)C2CCCO2)ccc1C (configuration not stated) | nt | i | nt | nt | nt | nt | nt | nt
Cc1ccc(C(=O)c2coc3c2C(=O)C(=O)c2ccccc2-3)cc1 | i | i | i | -9.4 | i | i | i | i
Clc1ccc(N=c2ssnc2Cl)cc1 | i | i | i | i | i | nt | nt | nt
O=[N+]([O-])c1cc(/C=N/O)ccc1Oc1cccc(Cl)c1 | i | i | i | -10 | i | 41% | i | 25%
CC(Oc1ccc(F)cc1)C(=O)Nc1cc(S(=O)(=O)N2CCCCC2)ccc1N1CCN(C)CC1 (configuration not stated) | nt | i | nt | nt | nt | nt | nt | nt
N#Cc1ccc(-c2ccccc2)nc1SCC(=O)c1cccc(Cl)c1 | i | i | i | -8.67 | i | 34.5% | i | 46.0%
SMILES | hERG protect | KCNK3 inh | KCNQ1 inh | KCNK9 inh | KCNQ1 pot | KCNK9 block conf | Kir2-1 spec | HEK293 Tl ctr
Cc1ccc(-n2ncc3c2CCCC3NC(=O)c2ccoc2)cc1C (configuration not stated) | i | i | i | i | i | nt | nt | nt
Cc1ccc(C)c(OCCC(=O)OCC(=O)NCc2ccc(F)cc2)c1 | i | i | i | i | i | nt | nt | nt
CC(NC(=O)c1ccncc1)c1ccc(Cl)cc1Cl (configuration not stated) | i | i | i | i | i | nt | nt | nt
Cc1ccc2c(c1)N(C(=O)c1ccco1)C(C)(C)c1ssc(=S)c1-2 | i | i | i | -8.3 | i | 38% | i | 30%
Cc1cccc(CN2CCCC(C(=O)N3CCc4ccccc4C3)C2)c1 (configuration not stated) | i | i | i | i | i | i | i | i
N#CC1=C(N)SC(N)=C(C#N)C1c1c(Cl)cccc1Cl | i | i | i | i | i | nt | nt | nt
O=C(O)C1=C[C@@H](c2coc3ccccc3c2=O)C[C@@H](OCCCCO)O1 | i | i | i | i | i | nt | nt | nt
COc1cc(/C=C2\SC(=S)N(CCC(=O)Nc3ccccn3)C2=O)cc(OC)c1OC | i | i | i | -8.3 | i | i | i | i
COc1ccc(NC(=O)C(=O)c2cn(CC(=O)N3CCOCC3)c3ccccc23)cc1OC | i | i | i | i | i | nt | nt | nt
O=C(Nc1nccs1)c1ccc(COc2ccc(F)cc2)o1 | i | i | i | i | i | nt | nt | nt
Cc1ccccc1COC(=O)CNC(=O)c1sc2ccccc2c1Cl | i | i | i | i | i | i | i | i
CC(NC(=O)C1CCC(C(C)(C)C)CC1)C(c1ccccc1)N1CCOCC1 (configuration not stated) | i | i | i | i | i | i | i | i
Clc1ccc(Cn2nc(-c3ccccc3)nc2-c2ccccc2)cc1 | i | i | i | -12 | i | 58% | i | 54%
CN1CCN(c2nc(-c3ccc(Cl)cc3)nc3ccccc23)CC1 | i | i | i | i | i | nt | nt | nt
CC1(C)C[C@H]2C3=CCC4[C@@]5(C)CC[C@H](O)[C@](C)(CO)C5CC[C@@]4(C)[C@]3(C)C[C@H]3O[C@@H]1[C@H](O)[C@]32CO (some centres not stated) | nt | i | nt | nt | nt | nt | nt | nt
S=C(NCc1ccccc1)Nc1cccc2cnccc12 | i | i | i | i | i | nt | nt | nt
CCOc1cc(CNC(C)(C)CO)cc(Br)c1OCc1ccc(Cl)cc1Cl | i | i | i | -8.7 | i | 55% | 53% | 34%
O=S(=O)(Nc1cccc2ccccc12)c1ccccc1 | i | i | i | i | i | nt | nt | nt
O=C(Nc1ccnn1C1CCN(C(=O)c2cccc(C(F)(F)F)c2)CC1)C1CC1 | i | i | i | i | i | nt | nt | nt
CCN1/C(=C/c2cc[n+](CCCS(=O)(=O)[O-])c3ccccc23)Sc2ccccc21 | i | i | i | i | i | nt | nt | nt
